Most compounds without a hit are left out; they make up all but 1.4% or so of the library.
NR2E3 ag-1: activates human photoreceptor nuclear receptor NR2E3. Q9Y5X4. GST-NR2E3/biotin-RetCOR TR-FRET, 1536-well. inhibition of corepressor binding, % at 4.78 µM. hit rate 0.12% among 320,000;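 active means percent inhibition above the cutoff of mean plus 3 SD of all tested compounds, set per screening campaign, cut at about 20% in these data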
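Test system: GST-NR2E3 and biotin-RetCOR proteins | Quantity: 1.35 nM GST-tagged NR2E3 final | Medium: Tris pH 7.5 | Also added: 7 nM biotin-RetCOR | Dosing: Compound at 4.8 µM, single dose | Timing: 5 h at 4 °C | Detection: Time-resolved FRET | Read-out basis: Percent inhibition | Benchmarks: Biotin wells as high control, 0.6% DMSO wells as low control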
PG9 Ab binder: binds the HIV-1 gp120 antibody PG9 | inhibition, % at 6.7 µM | hit rate 0.43% among 360,000 | TR-FRET gp120-PG9 antibody binding; in the data active means inhibition above about 8.5%
NR2E3 ag-2: human photoreceptor-specific nuclear receptor agonism. inhibition of corepressor binding, % at 3.98 µM. Q9Y5X4. CHO-S Gal4-NCOR/VP16-NR2E3 two-hybrid, luciferase. AID 602229. hit rate 0.35% among 360,000;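 active means inhibition above the mean of all tested compounds plus 3 SD, cut at about 70% in these data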;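 further: higher means lower luciferase signal from less NR2E3 corepressor binding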
Rev-erbA mod: modulates human Rev-erb alpha binding to DNA; AID 1259318; Rev-erbα–FITC-DNA binding, fluorescence polarization, 90 min; P20393; hit rate 0.79% among 370,000; activity, % at 10 µM;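 active means activity above about 14%, limit read from the data; passing the limit was not always enough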
Target sequence (P20393 whole entry, looked up): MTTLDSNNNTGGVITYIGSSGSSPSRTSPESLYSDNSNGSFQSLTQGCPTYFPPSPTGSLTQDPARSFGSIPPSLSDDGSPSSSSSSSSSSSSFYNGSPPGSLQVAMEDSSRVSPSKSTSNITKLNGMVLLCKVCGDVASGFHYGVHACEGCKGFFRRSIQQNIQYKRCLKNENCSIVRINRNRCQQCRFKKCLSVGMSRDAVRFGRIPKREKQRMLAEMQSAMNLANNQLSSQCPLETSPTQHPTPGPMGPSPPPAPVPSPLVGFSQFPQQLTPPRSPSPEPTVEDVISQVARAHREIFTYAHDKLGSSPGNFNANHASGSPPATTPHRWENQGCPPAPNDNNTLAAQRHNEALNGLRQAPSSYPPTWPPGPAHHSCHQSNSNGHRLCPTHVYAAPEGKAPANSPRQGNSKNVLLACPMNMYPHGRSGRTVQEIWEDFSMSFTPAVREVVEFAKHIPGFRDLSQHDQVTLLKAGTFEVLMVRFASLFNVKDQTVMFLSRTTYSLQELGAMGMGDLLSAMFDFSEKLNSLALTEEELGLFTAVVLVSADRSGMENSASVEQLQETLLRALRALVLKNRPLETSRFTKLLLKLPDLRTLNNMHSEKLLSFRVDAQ
Rev-erbA confirm: Rev-erb alpha (human) modulation, hit confirmation | shares compounds with Rev-erbA mod | Rev-erb alpha FITC-DNA binding, fluorescence polarization, 90 min | activation, % at 25 µM | hit rate 61% among 3,000 | AID 1259319;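 active means activation at or above a set limit, or at least 3 SD above the negative control mean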
RORg DNA counter: RORgamma DNA-binding activity, dose-response counter-screen | shares compounds with Rev-erbA mod | IC50, µM | hit rate 8% among 910 | purified RORgamma protein-FITC-DNA binding, fluorescence polarization;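 active means Compounds whose fitted half-maximal concentration for disrupting protein-DNA binding is below 10 micromolar; the record names Rev-erb in its text, so the target is in doubt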
Hits are given with their value; . = inactive; / = not tested or not shown.

SMILES	NR2E3 ag-1	PG9 Ab binder	NR2E3 ag-2	Rev-erbA mod	Rev-erbA confirm	RORg DNA counter
COc1ccc(NC(=S)Nc2ccc3nc(C)c(C)nc3c2)cc1	.	.	.	.	/	/
CC[n+]1c(/C=C/c2c[nH]c3ccccc23)ccc2cc(C)ccc21	/	.	/	126	102	.
COc1ccccc1NC(=O)c1sc2nc(Cc3ccccc3)cc(C(F)(F)F)c2c1N	.	/	.	45	63	.
CCCCOc1cccc(C2C(C(=O)c3ccc(C)o3)=C(O)C(=O)N2Cc2ccco2)c1 (stereo not drawn)	/	.	.	.	/	/
CCOC(=O)[C@@]12CN(C(=O)OC(C)(C)C)CC=C1N(Cc1ccc(OC)cc1)C(=O)[C@H]2CC(=O)NCCCN1CCCC1=O	/	/	/	.	/	/
CCCN1C(=O)/C(=C/c2ccc(N3CCOCC3)cc2)NC1=S	.	.	.	.	/	/
Cc1ccc(C(=O)n2ccc3ccc(-c4ccc5ccn(Cc6ccccc6)c5c4)cc32)cc1	/	/	/	39	27	/
O=C(CSc1nc(-c2ccccc2F)nc2nc[nH]c12)Nc1c(Cl)cc(Cl)cc1Cl	.	.	/	38	.	/
CCN(CC)C(=O)Cn1c(C)c(/C=C/c2cc[n+](C)cc2)c2ccccc21	.	.	.	157.8	138.5	.
CCCCOc1ccc(C(=O)n2ccc3ccc(-c4ccc5ccn(Cc6cccc(C(=O)OC)c6)c5c4)cc32)cc1	/	/	/	37	21	/
COc1ccc(Cn2ccc3ccc(-c4ccc5ccn(C(=O)c6ccccc6OC)c5c4)cc32)cc1	/	/	/	70.6	62.9	.
CCCCNC(=O)C1C(c2ccc(OC)cc2)=Nc2ccccc2N1C(=O)c1ccc2ncccc2c1 (stereo not drawn)	/	.	/	.	/	/
COc1ccc(NC(=O)c2sc3nc(N4CCCC4)c4c(c3c2N)CC(C)(C)OC4)cc1	.	.	.	126.9	80.4	.
CCCCOC(=O)c1cc(C)nc2ccc(Br)cc12	.	.	.	44.4	33.4	.
COC(=O)[C@H](C(C)C)N(Cc1cn(CC2CCCCC2)nn1)S(=O)(=O)c1ccc(F)cc1Br	/	/	/	.	/	/
CNC(=O)CN(CCN(CCN(CC(=O)O)CC(=O)NC)CC(=O)O)CC(=O)O	/	/	/	.	/	/
COC1CC2CCC(C)C(O)(O2)C(=O)C(=O)N2CCCCC2C(=O)OC(C(C)CC2CCC(O)C(OC)C2)CC(=O)C(C)/C=C(\C)C(O)C(OC)C(=O)C(C)CC(C)/C=C/C=C/C=C/1C (stereo not drawn)	/	/	/	.	/	/
COCCCN1C(=O)[C@H](CC(=O)N2CCC(c3ccccc3)CC2)[C@]2(C(=O)OC)CCCCC=C12	/	/	/	.	/	/
Nc1ncnc2c1ncn2C1O[C@H](COP(=O)(O)O)[C@@H](O)[C@H]1O (stereo partly drawn)	/	/	/	.	/	/
COc1ccc2c(c1)c1nc3n(c(=O)c1n2CC(=O)Nc1cc(C)[nH]n1)CCS3	.	.	/	18.9	.	/
Nc1cccc(N2C(=O)c3cccc4c(N)ccc(c34)C2=O)c1	.	.	.	80	64	.
O=S(=O)(c1ccc(F)cc1)N1CCCc2nc(-c3ccc(F)cc3)ccc21	/	.	/	.	/	/
O=C(NCCNc1ccc(Cl)cc1[N+](=O)[O-])c1ccccc1F	.	.	.	.	/	/
COc1ccccc1N1CCN(C(=O)C2CCN(S(=O)(=O)c3ccc4c(c3)CC(C)N4C(=O)C3CC3)CC2)CC1 (stereo not drawn)	.	.	.	.	/	/
COc1ccccc1C(=O)N1CCN(C(=O)c2oc3c(C)c(C)ccc3c2C)CC1	/	.	.	.	/	/
SMILES	NR2E3 ag-1	PG9 Ab binder	NR2E3 ag-2	Rev-erbA mod	Rev-erbA confirm	RORg DNA counter
CC(=O)O[C@H]1C[C@@]2(C)[C@@H](C[C@@H](O)C3[C@]2(C)CC[C@H]2[C@H](C)[C@H](O)CC[C@]32C)/C1=C(/CCC=C(C)C)C(=O)O (stereo partly drawn)	/	/	/	.	/	/
Cc1cc(C)nc(NS(=O)(=O)c2ccc(N/C=C/C(=O)c3ccc(Cl)c(Cl)c3)cc2)n1	.	.	.	31.9	19.1	/
C=C[C@@]1(C)CC(=O)[C@]2(O)[C@@]3(C)[C@@H](O)CCC(C)(C)[C@@H]3[C@H](OC(=O)CCN(C)C)[C@H](OC(C)=O)[C@@]2(C)O1	/	/	/	.	/	/
O=C(Nc1cccc(C(F)(F)F)c1)c1cc2c(=O)c3ccccc3oc2nc1C(F)(F)F	.	.	.	25.2	19.3	/
C=CCn1cc(/C=C/c2cc[n+](C)cc2)c2ccccc21	.	.	.	167.9	143.3	.
CNc1oc(-c2ccc(F)cc2)nc1S(=O)(=O)c1ccccc1	.	.	.	34.4	.	/
O=C(NCc1ccc(F)cc1)c1c(O)c2cccc3c2n(c1=O)CCC3	.	.	.	37.2	.	/
COc1ccc(-c2ccc(-c3noc(-c4ccccc4)n3)c(OC)n2)cc1	.	.	.	22	18	/
O=C1c2cccc3c(N4CCCCC4)ccc(c23)C(=O)N1c1ccc(O)cc1	.	.	.	.	/	/
O=C(CSc1nnc(-c2cccs2)n1Cc1ccco1)Nc1ccc(Oc2ccccc2)cc1	/	/	/	.	/	/
CCOC(=O)[C@@]12CCCC=C1N(CCc1ccc(Cl)cc1)C(=O)[C@H]2CC(=O)NCCCCc1ccccc1	/	/	/	.	/	/
CC(=O)Oc1ccc(/C=N\NC(=O)c2cc3c(ccc4ccccc43)o2)cc1	.	.	.	33	33	.
N#Cc1ccccc1N1CCN(C(=O)C2CCN(c3ncnc4c3sc3cccc(F)c34)CC2)CC1	/	/	/	49	34	.
Cc1cc2cc3c(cc2nc1SCC(=O)O)OCCO3	.	.	.	.	/	/
CCOC(=O)c1sc(=NC(=O)CCSc2ccccc2)n(C)c1C	.	.	.	26.7	.	/
CCSC1=C(C#N)C2(CCCCC2)C2=C(CC(C)(C)CC2=O)N1	.	.	.	22.3	.	/
O=C1c2cccc3c(N4CCCCC4)ccc(c23)C(=O)N1c1ccccc1O	.	.	.	27.1	32.9	.
CCc1cc2cccc(C)c2nc1SCC(=O)NC1CCCC1	.	.	.	20.6	.	/
COc1ccc(-c2ccc3c(n2)CCCN3S(=O)(=O)c2ccc(C(F)(F)F)cc2)cc1	/	.	/	.	/	/
COc1ccccc1C(=O)COC(=O)c1ccc(-n2cnnn2)cc1	.	.	.	.	/	/
C=CCN(CC#Cc1ccccc1)CC=C	/	/	/	.	/	/
CCOC(=O)c1c(C)[nH]c(C(=O)OCc2nc3ccsc3c(=O)[nH]2)c1C	/	.	.	.	/	/
CSc1nc2cc(C)nn2c(-c2ccccc2Cl)c1C#N	.	.	.	42	.	/
N#Cc1cnc2cc(-c3ccccc3)nn2c1N	.	.	.	27	32	.
COC(=O)c1c(-c2cccc3ccccc23)csc1NC(=O)Cc1ccc(OC)c(OC)c1	.	.	.	20	30	/
COc1ccc(-c2c(C#N)c(SCC(N)=O)nc3c2CCCC3)cc1	.	.	.	68	37	.
COc1ccc(N(Cc2cc3cccc(C)c3[nH]c2=O)S(=O)(=O)c2ccc(Cl)cc2)cc1	.	.	.	20.6	.	/
CCOc1ccc(CCNC(=O)COC(=O)c2ccc(S(C)(=O)=O)cc2)cc1OCC	.	.	.	17	.	/
COc1ccc(S[C@]2(C(=O)N3CCCC3)CC(=O)N(P(=O)(OC)OC)[C@@H]2c2ccc(OC)cc2)cc1	/	/	/	.	/	/
COC(=O)c1sccc1NC(=O)C1CC1	.	.	.	.	/	/

Assay outcomes: PubChem BioAssay, several laboratories
